Experimental data reported in the array DNA melting data of Ke et al. (doi:10.1101/2024.01.08.574731).

Columns and labels:
[1] = folding enthalpy; higher = less favourable; fluorescence melt of hairpins on a sequencing array, two-state fit; conditions: sodium 0.088 M
How it was run: (§1)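 Hairpins were imaged by Cy3 fluorescence on a sequenced MiSeq flow cell with annealed Cy3 and quencher oligos, in 50 mM Na-HEPES pH 8.0, 25 mM NaCl, in 2.5 °C steps up to 60 °C. Bootstrapped two-state fits of normalised signals gave melting temperature and folding enthalpy. Four replicates were combined by inverse variance, and fitted temperatures were raised by 9.35 °C to match UV melts.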

[2] = melting temperature; fluorescence melt of hairpins on a sequencing array, two-state fit, raised by 9.35 °C to match UV melts; conditions: sodium 0.088 M
How it was run: as §1

Sequence | folding enthalpy [1] [kcal/mol] | Tm [2] [°C]
GCGTGGCGAAAGCCCCGC (((.(((....))).))) | -29.3 | 67.6
GTCTGCGAAAGCATTGAC ((((((....)))..))) | -14 | 40.2
GGCACCCGAAAGGGGCC (((.(((....)))))) | -20.9 | 67.1
GAGTTTGAAAAAACTC ((((((....)))))) | -32.2 | 50.8
GCCGTCCGAAAGGAAGGC (((.(((....))).))) | -36.4 | 67
GCCAAGCGAAAGCTCGGC (((.(((....))).))) | -38.9 | 57.4
GATCGGCCAACCGATC ((((((....)))))) | -38.4 | 55.8
GTCCCCGAAAGGGGAGAC ((((((....)))..))) | -8.25 | 54.2
GGCCCAGGAAACTGGGTC (.(((((....))))).) | -34.5 | 59.8
GAGTTGGGAAACCGACTC ((((.((....)).)))) | -40.2 | 51.5
GTTCCCGAAAGGGGTAAC ((((((....)))..))) | -12.2 | 29.8
GTCTACGGAAACGTGGAC (((.(((....))).))) | -39.8 | 53.1
GTTGGCGAAAGCCGAAAC ((((((....)))..))) | -8.56 | 38.2
GCGAACTATCGC ((((....)))) | -20.6 | 45.4
GGCCGTGGAAACACGGTC (.(((((....))))).) | -24.3 | 65.3
GTGACAGGAAACTGTCAC (((((((....))))))) | -42.1 | 65.2
GGGGTCGAAAGACGACCC ((((((....)))..))) | -19.6 | 61.8
GCACTGCCGAAAGGCTGC (((..(((....)))))) | -13.4 | 44.5
GCCTTGCGAAAGCAGGGC (((.(((....))).))) | -29.5 | 69
GATCAACTAATTGATC ((((((....)))))) | -28.4 | 40.8
GATCCACTGCTGGATC ((((((....)))))) | -41.4 | 50.4
GCAAAAGGAAACCTTTGC (((((.(....).))))) | -30.4 | 39.6
GATCCTCTAGAGGATC ((((((....)))))) | -42.6 | 56.4

Sequence | folding enthalpy [1] [kcal/mol] | Tm [2] [°C]
AGTAGCTGAAAAGTTACT ((((.((....)).)))) | -20.2 | 36
GGGTAGAAATACCC (((((....))))) | -23.1 | 47.9
GTGTGCGAAAGCATCCAC ((((((....)))..))) | -11 | 33.9
GGGAGCGAAAGCTCACCC ((((((....)))..))) | -11.2 | 57.2
GGGACCCGAAAGGGCCCC (((.(((....))).))) | -23.6 | 67.8
GATCGGCCACCGATC ((((((...)))))) | -31.7 | 55.1
GCGACCCGTCGC ((((....)))) | -40.1 | 60.7
GAGTCAGGAAACTGGCTC (((.(((....))).))) | -43.1 | 54.1
GATCCGTTGCGGATC ((((((...)))))) | -43 | 57.3
GGTGGACGAAAGTCAACC (((.(((....))).))) | -40.3 | 56.6
GCCAGGCGAAAGCTTTGC ((.(.((....)).).)) | -11.5 | 33.4
GCGGGGAGCCGC ((((....)))) | -14.4 | 62.7
GATCCACACTTGGATC ((((((....)))))) | -41.1 | 52.1
GGGATCCGAAAGGAACCC (((.(((....))).))) | -46.3 | 56.7
CGACCGGAAACGGTGTCG ((((((....)))..))) | -14.8 | 43
GTCGCCGAAAGGCAGGAC ((((((....)))..))) | -13.1 | 50.4
GGCTGCGAAAGCAGGGCC ((((((....)))..))) | -13 | 53.1
GTCCGGACGAAAGTCGAC (((..(((....)))))) | -14 | 35.5
GCGAAGCGAAAGCATTGC ((.(.((....)).).)) | -7.27 | 39.1
GTGACAGAAATGTCAC ((((((....)))))) | -35.7 | 57.6
GATCCCCCTGGGATC ((((((...)))))) | -38.4 | 62.1
GTGTCCTCGAAAGAGCAC (((..(((....)))))) | -14.5 | 36
GATATGGGAAACCGTATC ((((.((....)).)))) | -32 | 43

Sequence | folding enthalpy [1] [kcal/mol] | Tm [2] [°C]
GATCCCTATGGGGATC ((((((....)))))) | -31.3 | 65.5
GTACAGAAATGTAC (((((....))))) | -20.2 | 40.4
GGACGGCGAAAGCCTCC (((.(((....)))))) | -16.4 | 53.5
GTAGTCGAAAGACAGTAC ((((((....)))..))) | -12.5 | 27.2
GACACAGGAAACTGTGTC (((((((....))))))) | -47.9 | 62.5
GAAGGCGAAAGCCCTTTC ((((((....)))..))) | -10 | 37.6
GCGACCATTCGC ((((....)))) | -24.4 | 47.4
GGCTGCGAAAGCACTGCC ((((((....)))..))) | -20.5 | 50.9
GTAACAGGAAACTGTCAC ((.((((....)))).)) | -15.5 | 30.7
GATCGTATCGACGATC ((((((....)))))) | -35 | 55.2
TGAGCGAAAGCTCA (((((....))))) | -12.8 | 67.6
GTAACGCGAAAGCGATAC (((.(((....))).))) | -24.1 | 51
GCAGGGCGAAAGCGCAGC ((.(.((....)).).)) | -11.9 | 54.8
GATCAGGCTCCTGATC ((((((....)))))) | -42.8 | 52.5
GATCATTGCATGATC ((((((...)))))) | -34 | 50.4
GTTTTATCGAAAGATAAC (((..(((....)))))) | -11.4 | 29.8
GACACGGGAAACCATGTC ((((.((....)).)))) | -32.9 | 39.9
GACCTAGGAAACTAGGCC (.(((((....))))).) | -19.3 | 39.5
GCTGGGCGAAAGCCACGC ((..(((....)))..)) | -15.6 | 48
GACACAGGAAACTGTACC (..((((....))))..) | -11.1 | 25.1
GATGCGGGAAACCGCGTC ((.((((....)))).)) | -19.2 | 59.9
GCGAGACGAAAGTCCGC (((.(((....)))))) | -29.3 | 67.2
GATATTGGAAACAATATC (((((((....))))))) | -45.2 | 48.8
